Reference: ChEMBL document CHEMBL5236592, “Induction of Ferroptosis in Glioblastoma and Ovarian Cancers by a New Pyrrole Tubulin Assembly Inhibitor” (J Med Chem, 2022)
The source made the active and inactive calls.

Experiments:
Mus musculus [1] = experiment: Upregulation of Gls2 mRNA expression in tumor of BALB/C nu/nu mouse xenografted with human U-87 MG cells at 25 mg/kg, ip administered every 2 days for 40 days by qPCR analysis; type: functional, organism-based; settings: time 40.0 day
Summary of the method: (§1)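 Female BALB/c nu/nu mice, 10 weeks old, 4 per group. Inoculated s.c. with 1 × 10^8 cells/mL of log-phase U-87 MG or SKOV-3 cells. Dosed i.p. with 100 μL at 25 mg/kg every 2 days; controls got 100 μL saline. Tumors harvested on day 40. RNA extracted from about 20 mg of tissue. qPCR panel of 69 genes, 40 cycles (94 °C 20 s, 60 °C 34 s). Analysed by 2–ΔΔCt; fold ≥1.5 taken as increased.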

Mus musculus [2] = experiment: Upregulation of Sqs mRNA expression in tumor of BALB/C nu/nu mouse xenografted with human SK-OV-3 cells at 25 mg/kg, ip administered every 2 days for 40 days by qPCR analysis; type: functional, organism-based; settings: time 40.0 day; summary of the method: as §1
Mus musculus [3] = experiment: Upregulation of FTH1 mRNA expression in tumor of BALB/C nu/nu mouse xenografted with human SK-OV-3 cells at 25 mg/kg, ip administered every 2 days for 40 days by qPCR analysis; type: functional, organism-based; settings: time 40.0 day
Summary of the method: (§2)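 Female BALB/c nu/nu mice bearing sc U-87 MG or SKOV-3 xenografts were dosed ip at 25 mg/kg (100 μL) every 2 days, or given saline, and tumors were taken at day 40. RNA was extracted from about 20 mg of tissue. qPCR ran 40 cycles (95 °C 15 min; 94 °C 20 s; 60 °C 34 s) on a 69-gene panel. Fold change was by 2^–ΔΔCt, with ≥1.5 counted as increased.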

Mus musculus [4] = experiment: Upregulation of Ttc35 mRNA expression in tumor of BALB/C nu/nu mouse xenografted with human SK-OV-3 cells at 25 mg/kg, ip administered every 2 days for 40 days by qPCR analysis; type: functional, organism-based; settings: time 40.0 day; summary of the method: as §1
OVCAR-3 = experiment: Induction of apoptosis in human OVCAR-3 cells assessed as increase cleaved PARP expression at 5 to 10 nM incubated for 48 hrs by immunoblot analysis; type: functional, cell-based; settings: dose 5-10 nM
Summary of the method: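 OVCAR-3 cells were grown in DMEM with 20% FBS and 0.01 μg/mL insulin. They were treated for 48 h at 0, 0.25, 2.5, 5 and 10 nM. Lysates were made in SDS–urea, sonicated and run on SDS-PAGE, then transferred to nitrocellulose. Blots were probed with anti-PARP (1:1000; full-length and cleaved) and anti-actin loading control (1:10,000), with HRP/ECL detection.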

SK-OV-3 [5] = experiment: Induction of ferroptosis-mediated antitumor activity against human SK-OV-3 cells xenografted in BALB/C nu/nu mouse assessed as increase in lactic acid level in tumor at 25 mg/kg, ip administered every 2 days for 40 days by biochemical analysis; type: functional, organism-based; settings: time 40.0 day
Summary of the method: (§3)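 U-87 MG or SKOV-3 sc xenografts (1 × 10^8 cells/mL) in female BALB/c nu/nu mice, 4 per group. Given 25 mg/kg ip in 100 μL every 2 days, or saline. Tumors harvested on day 40 and assayed for LPO, MDA, lactic acid, total glutathione (GSH + GSSG), ATP and Fe2+.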

Mus musculus [6] = experiment: Upregulation of Cs mRNA expression in tumor of BALB/C nu/nu mouse xenografted with human U-87 MG cells at 25 mg/kg, ip administered every 2 days for 40 days by qPCR analysis; type: functional, organism-based; settings: time 40.0 day; summary of the method: as §2
Mus musculus [7] = experiment: Upregulation of Hspb1 mRNA expression in tumor of BALB/C nu/nu mouse xenografted with human SK-OV-3 cells at 25 mg/kg, ip administered every 2 days for 40 days by qPCR analysis; type: functional, organism-based; settings: time 40.0 day; summary of the method: as §1
SK-OV-3 [8] = experiment: Induction of ferroptosis-mediated antitumor activity against human SK-OV-3 cells xenografted in BALB/C nu/nu mouse assessed as increase in […] level in tumor at 25 mg/kg, ip administered every 2 days for 40 days by biochemical analysis; type: functional, organism-based; settings: time 40.0 day; summary of the method: as §3
SK-OV-3 [9] = experiment: Induction of ferroptosis-mediated antitumor activity against human SK-OV-3 cells xenografted in BALB/C nu/nu mouse assessed as reduction in ATP level in tumor at 25 mg/kg, ip administered every 2 days for 40 days by biochemical analysis; type: functional, organism-based; settings: time 40.0 day; summary of the method: as §3
U-87MG ATCC [10] = experiment: Induction of ferroptosis-mediated antitumor activity against human U-87 MG cells xenografted in BALB/C nu/nu mouse assessed as increase in malondialdehyde level in tumor at 25 mg/kg, ip administered every 2 days for 40 days by biochemical analysis; type: functional, organism-based; settings: time 40.0 day; summary of the method: as §3
SK-OV-3 [11] = experiment: Induction of ferroptosis-mediated antitumor activity against human SK-OV-3 cells xenografted in BALB/C nu/nu mouse assessed as increase in malondialdehyde level in tumor at 25 mg/kg, ip administered every 2 days for 40 days by biochemical analysis; type: functional, organism-based; settings: time 40.0 day; summary of the method: as §3
U-87MG ATCC [12] = experiment: Induction of ferroptosis-mediated antitumor activity against human U-87 MG cells xenografted in BALB/C nu/nu mouse assessed as increase in […] level in tumor at 25 mg/kg, ip administered every 2 days for 40 days by biochemical analysis; type: functional, organism-based; settings: time 40.0 day; summary of the method: as §3
Mus musculus [13] = experiment: Upregulation of Akr1c1 mRNA expression in tumor of BALB/C nu/nu mouse xenografted with human SK-OV-3 cells at 25 mg/kg, ip administered every 2 days for 40 days by qPCR analysis; type: functional, organism-based; settings: time 40.0 day; summary of the method: as §2

Measured: Activity

COc1cc(C(=O)c2cn(-c3ncccn3)cc2-c2ccco2)cc(OC)c1OC
active: all assays above
